pKi: −log10 of the molar value. Values after ≈ are worked out from the molar mass of the structure shown.
How the values were obtained:
[1] = test system: Bacillus subtilis; experiment: Antibacterial activity against Bacillus subtilis 19659 assessed as growth inhibition measured for 3 days by broth microdilution method; assay type: functional; conditions: Bacillus subtilis, 19659, 72 h; read-out: MIC
Procedure, shortened: (§1)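 MIC by broth microdilution against a panel of Gram-positive and Gram-negative strains (ATCC-type numbers where given). Run in triplicate on three different days.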

[2] = test system: Staphylococcus aureus; experiment: Antibacterial activity against Staphylococcus aureus 13709 assessed as growth inhibition measured for 3 days by broth microdilution method; assay type: functional; conditions: Staphylococcus aureus, 13709, 72 h; read-out: MIC; procedure, shortened: as §1
[3] = test system: Mus musculus; experiment: T>MIC in CD1 mouse at 50 mg/kg, ip bid; conditions: route intraperitoneal
Procedure, shortened: (§2)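 Female CD-1 mice, single intraperitoneal dose of 25, 50 or 100 mg/kg; the 50 mg/kg BID group was dosed twice. Plasma levels were followed over time to derive tmax, Cmax, half-life, Vz, clearance and AUC. Time above MIC was taken against a 2000 ng/mL plasma threshold.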

[4] = test system: Mus musculus; experiment: T>MIC in CD1 mouse at 100 mg/kg, ip; conditions: route intraperitoneal; procedure, shortened: as §2
[5] = test system: Mus musculus; experiment: T>MIC in CD1 mouse at 50 mg/kg, ip; conditions: route intraperitoneal; procedure, shortened: as §2
[6] = test system: Mus musculus; experiment: T>MIC in CD1 mouse at 25 mg/kg, ip; conditions: route intraperitoneal; procedure, shortened: as §2
[7] = test system: Mus musculus; experiment: Toxicity in CD1 mouse assessed as mortality at < 100 mg/kg, ip; assay type: organism-based; design: dose 100 mg/kg, route intraperitoneal; conditions: in vivo
Procedure, shortened: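 Female CD-1 mice were given the compound intraperitoneally in the PK dose groups. Mortality and clinical observations were recorded.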

[8] = test system: Mus musculus; experiment: AUC in CD1 mouse at 50 mg/kg, ip bid; assay type: ADME, organism-based, Plasma; design: dose 50 mg/kg, route intraperitoneal; conditions: in vivo; procedure, shortened: as §2
[9] = test system: Mus musculus; experiment: AUC in CD1 mouse at 100 mg/kg, ip; assay type: ADME, organism-based, Plasma; design: dose 100 mg/kg, route intraperitoneal; conditions: in vivo; procedure, shortened: as §2
[10] = test system: Mus musculus; experiment: AUC in CD1 mouse at 50 mg/kg, ip; assay type: ADME, organism-based, Plasma; design: dose 50 mg/kg, route intraperitoneal; conditions: in vivo; procedure, shortened: as §2
[11] = test system: Mus musculus; experiment: AUC in CD1 mouse at 25 mg/kg, ip; assay type: ADME, organism-based, Plasma; design: dose 25 mg/kg, route intraperitoneal; conditions: in vivo; procedure, shortened: as §2
[12] = Clearance in CD1 mouse at 50 mg/kg, ip bid; assay type: ADME, organism-based; design: dose 50 mg/kg, route intraperitoneal; conditions: in vivo
Procedure, shortened: (§3)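 Female CD-1 mice received the test compound intraperitoneally, either as a single dose (25, 50 or 100 mg/kg) or as 50 mg/kg BID. Exposure was followed over time, and clearance was reported in mL/h/kg together with tmax, Cmax, half-life, VZ and AUC.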

[13] = Clearance in CD1 mouse at 100 mg/kg, ip; assay type: ADME, organism-based; design: dose 100 mg/kg, route intraperitoneal; conditions: in vivo; procedure, shortened: as §3
[14] = Clearance in CD1 mouse at 50 mg/kg, ip; assay type: ADME, organism-based; design: dose 50 mg/kg, route intraperitoneal; conditions: in vivo; procedure, shortened: as §3
[15] = Clearance in CD1 mouse at 25 mg/kg, ip; assay type: ADME, organism-based; design: dose 25 mg/kg, route intraperitoneal; conditions: in vivo; procedure, shortened: as §3
[16] = test system: Mus musculus; experiment: Apparent volume of distribution in CD1 mouse at 50 mg/kg, ip bid; assay type: ADME, organism-based; design: dose 50 mg/kg, route intraperitoneal; conditions: in vivo; procedure, shortened: as §2
[17] = test system: Mus musculus; experiment: Apparent volume of distribution in CD1 mouse at 100 mg/kg, ip; assay type: ADME, organism-based; design: dose 100 mg/kg, route intraperitoneal; conditions: in vivo; procedure, shortened: as §2
[18] = test system: Mus musculus; experiment: Apparent volume of distribution in CD1 mouse at 50 mg/kg, ip; assay type: ADME, organism-based; design: dose 50 mg/kg, route intraperitoneal; conditions: in vivo; procedure, shortened: as §2
[19] = test system: Mus musculus; experiment: Apparent volume of distribution in CD1 mouse at 25 mg/kg, ip; assay type: ADME, organism-based; design: dose 25 mg/kg, route intraperitoneal; conditions: in vivo; procedure, shortened: as §2
[20] = test system: Mus musculus; experiment: Half life in CD1 mouse at 50 mg/kg, ip bid; assay type: ADME, organism-based; design: dose 50 mg/kg, route intraperitoneal; conditions: in vivo; procedure, shortened: as §2
[21] = test system: Mus musculus; experiment: Half life in CD1 mouse at 100 mg/kg, ip; assay type: ADME, organism-based; design: dose 100 mg/kg, route intraperitoneal; conditions: in vivo; procedure, shortened: as §2
[22] = test system: Mus musculus; experiment: Half life in CD1 mouse at 50 mg/kg, ip; assay type: ADME, organism-based; design: dose 50 mg/kg, route intraperitoneal; conditions: in vivo; procedure, shortened: as §2
[23] = test system: Mus musculus; experiment: Half life in CD1 mouse at 25 mg/kg, ip; assay type: ADME, organism-based; design: dose 25 mg/kg, route intraperitoneal; conditions: in vivo; procedure, shortened: as §2
[24] = test system: Mus musculus; experiment: Cmax in CD1 mouse at 50 mg/kg, ip bid; assay type: ADME, organism-based; design: dose 50 mg/kg, route intraperitoneal; conditions: in vivo; procedure, shortened: as §2
[25] = test system: Mus musculus; experiment: Cmax in CD1 mouse at 100 mg/kg, ip; assay type: ADME, organism-based; design: dose 100 mg/kg, route intraperitoneal; conditions: in vivo; procedure, shortened: as §2
[26] = test system: Mus musculus; experiment: Cmax in CD1 mouse at 50 mg/kg, ip; assay type: ADME, organism-based; design: dose 50 mg/kg, route intraperitoneal; conditions: in vivo; procedure, shortened: as §2
[27] = test system: Mus musculus; experiment: Cmax in CD1 mouse at 25 mg/kg, ip; assay type: ADME, organism-based; design: dose 25 mg/kg, route intraperitoneal; conditions: in vivo; procedure, shortened: as §2
[28] = test system: Mus musculus; experiment: Tmax in CD1 mouse at 50 mg/kg, ip bid; assay type: ADME, organism-based; design: dose 50 mg/kg, route intraperitoneal; conditions: in vivo; procedure, shortened: as §2
[29] = test system: Mus musculus; experiment: Tmax in CD1 mouse at 100 mg/kg, ip; assay type: ADME, organism-based; design: dose 100 mg/kg, route intraperitoneal; conditions: in vivo; procedure, shortened: as §2
[30] = test system: Mus musculus; experiment: Tmax in CD1 mouse at 50 mg/kg, ip; assay type: ADME, organism-based; design: dose 50 mg/kg, route intraperitoneal; conditions: in vivo; procedure, shortened: as §2
[31] = test system: Mus musculus; experiment: Tmax in CD1 mouse at 25 mg/kg, ip; assay type: ADME, organism-based; design: dose 25 mg/kg, route intraperitoneal; conditions: in vivo; procedure, shortened: as §2
[32] = Inhibition of Bacillus anthracis UDP-GlcNAc 2-epimerase using UDP-GlcNAc as substrate preincubated for 15 mins by UDP-ManNAc dehydrogenase-coupled assay
[33] = Chemical stability in aqueous solution assessed as compound isomerization/degradation at pH 10 after 3 days by HPLC/NMR analysis; assay type: physicochemical; conditions: buffer, pH 10, 72 h
[34] = Aqueous solubility of the compound; assay type: physicochemical; conditions: buffer
[35] = test system: Enterococcus faecium; experiment: Antibacterial activity against Enterococcus faecium 6569 assessed as growth inhibition measured for 3 days by broth microdilution method; assay type: functional; procedure, shortened: as §1
[36] = test system: Enterococcus faecalis; experiment: Antibacterial activity against Enterococcus faecalis 19433 assessed as growth inhibition measured for 3 days by broth microdilution method; assay type: functional; procedure, shortened: as §1
[37] = test system: Streptococcus agalactiae; experiment: Antibacterial activity against Streptococcus agalactiae 12386 assessed as growth inhibition measured for 3 days by broth microdilution method; assay type: functional; conditions: Streptococcus agalactiae, 12386, 72 h; procedure, shortened: as §1
[38] = test system: Staphylococcus epidermidis; experiment: Antibacterial activity against Staphylococcus epidermidis 13518 assessed as growth inhibition measured for 3 days by broth microdilution method; assay type: functional; conditions: Staphylococcus epidermidis, 13518, 72 h; procedure, shortened: as §1
[39] = test system: Proteus mirabilis; experiment: Antibacterial activity against Proteus mirabilis assessed as growth inhibition measured for 3 days by broth microdilution method; assay type: functional; procedure, shortened: as §1
[40] = test system: Acinetobacter baumannii; experiment: Antibacterial activity against Acinetobacter baumannii assessed as growth inhibition measured for 3 days by broth microdilution method; assay type: functional; procedure, shortened: as §1
[41] = test system: Bacillus atrophaeus; experiment: Antibacterial activity against Bacillus atrophaeus assessed as growth inhibition measured for 3 days by broth microdilution method; assay type: functional; procedure, shortened: as §1
[42] = test system: Shigella sonnei; experiment: Antibacterial activity against Shigella sonnei assessed as growth inhibition measured for 3 days by broth microdilution method; assay type: functional; procedure, shortened: as §1
[43] = test system: Serratia marcescens; experiment: Antibacterial activity against Serratia marcescens assessed as growth inhibition measured for 3 days by broth microdilution method; assay type: functional; procedure, shortened: as §1
[44] = test system: Candida albicans; experiment: Antifungal activity against Candida albicans assessed as growth inhibition measured for 3 days by broth microdilution method; assay type: functional; conditions: 72 h
[45] = test system: Escherichia coli; experiment: Antibacterial activity against Escherichia coli assessed as growth inhibition measured for 3 days by broth microdilution method; assay type: functional; procedure, shortened: as §1
[46] = test system: Salmonella enterica; experiment: Antibacterial activity against Salmonella enterica assessed as growth inhibition measured for 3 days by broth microdilution method; assay type: functional; procedure, shortened: as §1
[47] = test system: Pseudomonas aeruginosa; experiment: Antibacterial activity against Pseudomonas aeruginosa assessed as growth inhibition measured for 3 days by broth microdilution method; assay type: functional; procedure, shortened: as §1

O=C(O)[C@H](Cc1ccccc1)N1C(=O)/C(=C/c2ccc(-c3ccc(Cl)c(Cl)c3)o2)NC1=S
MIC [1]: 6.8 µM (≈ 3.31 µg/mL) | MIC [2]: 6.8 µM (≈ 3.31 µg/mL)

O=C(O)[C@@H](Cc1ccccc1)N1C(=O)/C(=C\c2ccc(-c3ccc(Cl)c(Cl)c3)o2)NC1=S
MIC [1]: 6.8 µM (≈ 3.31 µg/mL) | MIC [2]: 6.8 µM (≈ 3.31 µg/mL)

O=C([O-])[C@H](Cc1ccccc1)N1C(=O)/C(=C\c2ccc(-c3ccc(Cl)c(Cl)c3)o2)NC1=S.[Na+]
T>MIC [3]: 18.3 h | T>MIC [4]: 19.4 h | T>MIC [5]: 14.6 h | T>MIC [6]: 10.6 h | Activity [7]: Non-toxic | AUC [8]: 1050 µg·h/mL | AUC [9]: 1800 µg·h/mL | AUC [10]: 480 µg·h/mL | AUC [11]: 170 µg·h/mL | CL/F [12]: 0.783 mL/min/kg | CL/F [13]: 0.917 mL/min/kg | CL/F [14]: 1.67 mL/min/kg | CL/F [15]: 2.33 mL/min/kg | Vz [16]: 0.24 L/kg | Vz [17]: 0.18 L/kg | Vz [18]: 0.34 L/kg | Vz [19]: 0.5 L/kg | t1/2 [20]: 3.4 h | t1/2 [21]: 2.2 h | t1/2 [22]: 2.3 h | t1/2 [23]: 2.4 h | Cmax [24]: 320 µg/mL | Cmax [25]: 490 µg/mL | Cmax [26]: 140 µg/mL | Cmax [27]: 68 µg/mL | Tmax [28]: 3.08 h | Tmax [29]: 4.8 min | Tmax [30]: 0.5 h | Tmax [31]: 4.8 min | pKi [32]: 4.09 | Stability [33]: Stable | solubility [34]: soluble | MIC [35]: 15.6 µM | MIC [36]: 15.6 µM | MIC [37]: 3.9 µM | MIC [38]: 2 µM | MIC [39]: > 25 µM | MIC [40]: > 25 µM | MIC [41]: 7.8 µM | MIC [42]: > 25 µM | MIC [43]: > 25 µM | MIC [44]: > 25 µM | MIC [45]: > 25 µM | MIC [46]: > 25 µM | MIC [47]: > 25 µM

Source: ChEMBL document CHEMBL3098130, “Discovery of Novel Putative Inhibitors of UDP-GlcNAc 2-Epimerase as Potent Antibacterial Agents” (ACS Med Chem Lett, 2013)
